# Values joined by “and” are separate entries in the source; they are usually repeats but may differ in a detail not shown here. Identical values can stand only once.
# Test system: U2OS
# Assay: Multiplex assay against U2OS
# Format: toxicity, cell-based
# Details: human
# Outline: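 Values for tubulin, mitochondrial-mass and membrane-permeability phenotypes are per cents of cells with healthy nuclei. These cells were identified by CellPathfinder machine-learning gating of live cells that had been stained at seeding with Hoechst33342, BioTracker Green Microtubule Cytoskeleton Dye, MitoTracker Red and Annexin V Alexa Fluor 680 and imaged on a CQ1 microscope at 37°C and 5% CO2 after compound addition. The gating first set Hoechst high-intensity objects apart from normal cells, then split normal cells into healthy, pyknosed or fragmented nuclei, and pyknosed cells into mitotic or apoptotic.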
# [1] = 12 h, 1 µM, compound concentration 1 uM
# [2] = 12 h, 10 µM, compound concentration 10 uM
# [3] = 24 h, 1 µM, compound concentration 1 uM
# [4] = 24 h, 10 µM, compound concentration 10 uM
# [5] = 48 h, 1 µM, compound concentration 1 uM
# [6] = 48 h, 10 µM, compound concentration 10 uM
compound,measurement,setting,value
O=C(NCCN1CCC(n2c(=O)[nH]c3cc(Cl)ccc32)CC1)c1ccc(F)cc1 [HALOPEMIDE],Population Apoptotic (%),[1],95% and 50%
same,Population Fragmented Nuclei (%),[1],24% and 13%
same,Population Healthy Nuclei (%),[1],65% and 79%
same,Population Hoechst High Intensity Objects (%),[1],1% and 0%
same,Population Membrane Permeable-Phenotype (%),[1],6% and 7%
same,Population Mitochondria Different-Phenotype (%),[1],1% and 2%
same,Population Normal (%),[1],98% and 100%
same,Population Pyknosed Nuclei (%),[1],10% and 7%
same,Population Tubulin-Different-Phenotype (%),[1],2% and 3%
same,Total Cell Count,[1],209 and 105
same,Population Apoptotic (%),[2],68% and 61%
same,Population Fragmented Nuclei (%),[2],19% and 12%
same,Population Healthy Nuclei (%),[2],65% and 78%
same,Population Hoechst High Intensity Objects (%),[2],4% and 1%
same,Population Membrane Permeable-Phenotype (%),[2],23% and 26%
same,Population Mitochondria Different-Phenotype (%),[2],11% and 32%
same,Population Mitotic Cells (%),[2],31% and 38%
same,Population Normal (%),[2],95% and 98%
same,Population Pyknosed Nuclei (%),[2],15% and 8%
same,Population Tubulin-Different-Phenotype (%),[2],15% and 27%
same,Total Cell Count,[2],244 and 152
same,Population Apoptotic (%),[3],91% and 81%
same,Population Fragmented Nuclei (%),[3],22% and 15%
same,Population Healthy Nuclei (%),[3],68% and 72%
same,Population Hoechst High Intensity Objects (%),[3],1% and 0%
same,Population Membrane Permeable-Phenotype (%),[3],6% and 10%
same,Population Mitochondria Different-Phenotype (%),[3],1% and 3%
same,Population Mitotic Cells (%),[3],8% and 18%
same,Population Normal (%),[3],98% and 99%
same,Population Pyknosed Nuclei (%),[3],9% and 12%
same,Population Tubulin-Different-Phenotype (%),[3],1% and 8%
same,Total Cell Count,[3],241 and 132
same,Population Apoptotic (%),[4],75% and 63%
same,Population Fragmented Nuclei (%),[4],17% and 16%
same,Population Healthy Nuclei (%),[4],64% and 71%
same,Population Hoechst High Intensity Objects (%),[4],2% and 3%
same,Population Membrane Permeable-Phenotype (%),[4],15% and 26%
same,Population Mitochondria Different-Phenotype (%),[4],10% and 23%
same,Population Mitotic Cells (%),[4],25% and 36%
same,Population Normal (%),[4],97% and 96%
same,Population Pyknosed Nuclei (%),[4],18% and 12%
same,Population Tubulin-Different-Phenotype (%),[4],7% and 21%
same,Total Cell Count,[4],271 and 159
same,Population Apoptotic (%),[5],68% and 95%
same,Population Fragmented Nuclei (%),[5],16% and 17%
same,Population Healthy Nuclei (%),[5],75% and 69%
same,Population Hoechst High Intensity Objects (%),[5],2% and 1%
same,Population Membrane Permeable-Phenotype (%),[5],4% and 9%
same,Population Mitochondria Different-Phenotype (%),[5],2% and 5%
same,Population Normal (%),[5],97% and 98%
same,Population Pyknosed Nuclei (%),[5],7% and 12%
same,Population Tubulin-Different-Phenotype (%),[5],2% and 6%
same,Total Cell Count,[5],337 and 187
same,Population Apoptotic (%),[6],81% and 77%
same,Population Fragmented Nuclei (%),[6],15% and 13%
same,Population Healthy Nuclei (%),[6],69% and 67%
same,Population Hoechst High Intensity Objects (%),[6],3% and 6%
same,Population Membrane Permeable-Phenotype (%),[6],10% and 16%
same,Population Mitochondria Different-Phenotype (%),[6],5% and 12%
same,Population Mitotic Cells (%),[6],18% and 22%
same,Population Normal (%),[6],96% and 93%
same,Population Pyknosed Nuclei (%),[6],14% and 18%
same,Population Tubulin-Different-Phenotype (%),[6],5% and 6%
same,Total Cell Count,[6],382 and 197
c1cc(OCCCN2CCCCC2)ccc1CN1CCCCC1 [JNJ-5207852],Population Apoptotic (%),[1],76% and 58%
same,Population Fragmented Nuclei (%),[1],29% and 25%
same,Population Healthy Nuclei (%),[1],65% and 62%
same,Population Hoechst High Intensity Objects (%),[1],2% and 0%
same,Population Membrane Permeable-Phenotype (%),[1],5% and 7%
same,Population Mitochondria Different-Phenotype (%),[1],3%
same,Population Mitotic Cells (%),[1],23% and 41%
same,Population Normal (%),[1],97% and 99%
same,Population Pyknosed Nuclei (%),[1],5% and 11%
same,Population Tubulin-Different-Phenotype (%),[1],3%
same,Total Cell Count,[1],253 and 106
same,Population Apoptotic (%),[2],73% and 85%
same,Population Fragmented Nuclei (%),[2],34% and 13%
same,Population Healthy Nuclei (%),[2],57% and 80%
same,Population Hoechst High Intensity Objects (%),[2],2% and 4%
same,Population Membrane Permeable-Phenotype (%),[2],5% and 7%
same,Population Mitochondria Different-Phenotype (%),[2],3% and 9%
same,Population Mitotic Cells (%),[2],26% and 14%
same,Population Normal (%),[2],97% and 95%
same,Population Pyknosed Nuclei (%),[2],8% and 6%
same,Population Tubulin-Different-Phenotype (%),[2],3% and 6%
same,Total Cell Count,[2],228 and 120
same,Population Apoptotic (%),[3],84% and 66%
same,Population Fragmented Nuclei (%),[3],25% and 21%
same,Population Healthy Nuclei (%),[3],65% and 68%
same,Population Hoechst High Intensity Objects (%),[3],1% and 0%
same,Population Membrane Permeable-Phenotype (%),[3],3% and 4%
same,Population Mitochondria Different-Phenotype (%),[3],2%
same,Population Mitotic Cells (%),[3],16% and 33%
same,Population Normal (%),[3],98% and 100%
same,Population Pyknosed Nuclei (%),[3],8% and 10%
same,Population Tubulin-Different-Phenotype (%),[3],2% and 4%
same,Total Cell Count,[3],287 and 119
same,Population Apoptotic (%),[4],82% and 84%
same,Population Fragmented Nuclei (%),[4],28% and 10%
same,Population Healthy Nuclei (%),[4],62% and 80%
same,Population Hoechst High Intensity Objects (%),[4],1%
same,Population Membrane Permeable-Phenotype (%),[4],4% and 8%
same,Population Mitochondria Different-Phenotype (%),[4],3% and 5%
same,Population Mitotic Cells (%),[4],17% and 15%
same,Population Normal (%),[4],98%
same,Population Pyknosed Nuclei (%),[4],8%
same,Population Tubulin-Different-Phenotype (%),[4],3% and 8%
same,Total Cell Count,[4],271 and 157
same,Population Apoptotic (%),[5],82% and 76%
same,Population Fragmented Nuclei (%),[5],21% and 19%
same,Population Healthy Nuclei (%),[5],69% and 71%
same,Population Hoechst High Intensity Objects (%),[5],2% and 3%
same,Population Membrane Permeable-Phenotype (%),[5],4% and 9%
same,Population Mitochondria Different-Phenotype (%),[5],2% and 4%
same,Population Mitotic Cells (%),[5],17% and 23%
same,Population Normal (%),[5],97% and 96%
same,Population Pyknosed Nuclei (%),[5],8%
same,Population Tubulin-Different-Phenotype (%),[5],4% and 3%
same,Total Cell Count,[5],400 and 152
same,Population Apoptotic (%),[6],86% and 93%
same,Population Fragmented Nuclei (%),[6],22% and 14%
same,Population Healthy Nuclei (%),[6],70% and 78%
same,Population Hoechst High Intensity Objects (%),[6],2% and 1%
same,Population Membrane Permeable-Phenotype (%),[6],7% and 6%
same,Population Mitochondria Different-Phenotype (%),[6],3% and 2%
same,Population Mitotic Cells (%),[6],13% and 6%
same,Population Normal (%),[6],97% and 98%
same,Population Pyknosed Nuclei (%),[6],6%
same,Population Tubulin-Different-Phenotype (%),[6],5% and 4%
same,Total Cell Count,[6],345 and 245

# — ChEMBL document CHEMBL5724801, “EUbOPEN Chemogenomics Library - Multiplex” (2024)
